Experimental data pooled from the literature.
Protocols differ between the studies behind these lines.
Target: Fibroblast growth factor receptor 4 (FGFR4, Homo sapiens, UniProt P22455)

Compound | assay | conditions | remaining binding [%]
F[C@@H]1CCN(c2nccc(-c3cnn4ncccc34)n2)C1 | binding | 1 µM | 100
O=C(NCCCN1CCOCC1)c1ccc(Nc2nccc(-c3cc4ccccc4s3)n2)cc1 | binding, competition with immobilised ligand | 1 µM | 91
CN(c1nccc(-c2cnn3ncccc23)n1)C1CC1 | binding | 1 µM | 99
O=C(NS(=O)(=O)c1ccc(NCC2CCOCC2)c([N+](=O)[O-])c1)c1ccc(N2CCN(Cc3ccc(C(F)(F)F)cc3-c3ccc(Cl)cc3)CC2)cc1Oc1cnc2[nH]ccc2c1 | cell-free assay, competition with immobilised ligand | 1 µM | 96
c1cncc(-c2cccc(Nc3nccc(NC4CCCCC4)n3)c2)c1 | binding, competition with immobilised ligand | 10 µM | 94
O=C(c1ccc(Nc2nccc(-c3cc4ccccc4s3)n2)cc1)N1CCC(N2CCCC2)CC1 | binding, competition with immobilised ligand | 1 µM | 99
CN(CCCC(F)(F)F)c1nccc(-c2cnn3ncccc23)n1 | binding | 1 µM | 96
COc1ncc2cc3ccccc3nc2c1C#N | cell-free assay, competition with immobilised ligand | 5 µM | 88
O=C(NCCCN1CCOCC1)c1ccc(Nc2ncc(Cl)c(-c3ccc(Cl)s3)n2)cc1 | binding, competition with immobilised ligand | 1 µM | 89
CNC(=O)[C@@H]1CC[C@@H](n2c(-c3ccc4cnccc4c3)nc3ccc(C(=O)NCc4cccc(C(N)=O)c4)cc32)C1 | binding, competition with immobilised ligand | 1 µM | 100
CCc1ccccc1C(=O)Nc1n[nH]c2c(C)c(F)c(C3C(C#N)=C(C)N(C)C(C)=C3C#N)cc12 | cell-free assay, competition with immobilised ligand | 1 µM | 100
C[C@H]1CCN(c2nccc(-c3cnn4ncccc34)n2)C1 | binding | 1 µM | 76
C=CC(=O)N1CCC(C(=O)NCC(=O)N2CCN(c3nc(-c4cnc(N)nc4C(F)F)nc(N4CCOCC4)n3)CC2)CC1 | binding, competition with immobilised ligand | 1 µM | 100
CN(c1ccnc(CNc2nc(Nc3ccc4c(c3)CC(=O)N4)ncc2C(F)(F)F)n1)S(C)(=O)=O | cell-free assay, competition with immobilised ligand | 1 µM | 83
COc1cnc(Nc2cccc(S(N)(=O)=O)c2)nc1N1CCN(c2ccccc2)CC1 | binding, competition with immobilised ligand | 1 µM | 98
CS(=O)(=O)c1cc(C2(NC(=O)c3cncc4c3cnn4-c3ccc(F)cc3)CC2)ccn1 | cell-free assay, competition with immobilised ligand | 1 µM | 74
FC(F)(F)Oc1cccc(-c2cnc3ccc(-c4ccncc4)nn23)c1 | cell-free assay, competition with immobilised ligand | 5 µM | 98
O=C(Nc1c[nH]nc1C(=O)NC1CCNCC1)c1cc(F)cc(F)c1 | binding, competition with immobilised ligand | 1 µM | 100
c1cnn2ncc(-c3ccnc(N4CCC45COC5)n3)c2c1 | binding | 1 µM | 91
C[C@H](c1ccc(F)cc1)N(Cc1cccc(C(=O)O)c1)C(=O)c1cnc2ccccc2c1 | cell-free assay, competition with immobilised ligand | 1 µM | 91
N[C@@H]1CCN(c2nccc(-c3cnn4ncccc34)n2)C1 | binding | 1 µM | 96
O=C(Nc1ccc(Oc2ccc(F)cc2)cc1)N1CCc2ncccc2[C@H]1c1ccc(F)cc1 | cell-free assay, competition with immobilised ligand | 1 µM | 95
